ChEMBL document CHEMBL4428090, “Modeling, Synthesis, and Biological Evaluation of Potential Retinoid X Receptor (RXR)-Selective Agonists: Analogues of 4-[1-(3,5,5,8,8-Pentamethyl-5,6,7,8-tetrahydro-2-naphthyl)ethynyl]benzoic Acid (Bexarotene) and 6-(Ethyl(5,5,8,8-tetrahydronaphthalen-2-yl)amino)nicotinic Acid (NEt-TMN)” (J Med Chem, 2016)
Active and inactive are the calls of the source. The rule behind the calls is not given here.

Key:
Retinoid X receptor = biological target: T1, Retinoid X receptor (Homo sapiens, UniProt P28702+P48443+P19793); experiment: Agonist activity at human RXR binding domain and activation domain expressed in human HCT116 cells assessed as rexinoid activity incubated for 24 hrs by luciferase reporter gene based mammalian two-hybrid assay; assay type: cell-based
T1 sequence (P28702 whole entry): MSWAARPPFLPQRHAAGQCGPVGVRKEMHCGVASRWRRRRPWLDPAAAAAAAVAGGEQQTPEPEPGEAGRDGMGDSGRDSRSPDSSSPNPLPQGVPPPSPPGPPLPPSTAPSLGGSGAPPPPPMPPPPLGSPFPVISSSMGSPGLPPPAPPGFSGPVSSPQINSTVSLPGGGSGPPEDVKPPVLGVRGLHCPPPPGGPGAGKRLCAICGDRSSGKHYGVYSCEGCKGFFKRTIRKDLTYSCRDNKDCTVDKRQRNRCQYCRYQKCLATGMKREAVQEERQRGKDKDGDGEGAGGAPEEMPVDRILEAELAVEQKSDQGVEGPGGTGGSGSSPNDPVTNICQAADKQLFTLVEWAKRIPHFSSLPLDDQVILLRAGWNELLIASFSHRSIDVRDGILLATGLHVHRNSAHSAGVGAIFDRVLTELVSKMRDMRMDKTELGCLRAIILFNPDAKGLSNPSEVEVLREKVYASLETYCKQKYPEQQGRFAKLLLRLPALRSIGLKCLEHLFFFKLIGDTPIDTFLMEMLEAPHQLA
T1 sequence (P48443 whole entry): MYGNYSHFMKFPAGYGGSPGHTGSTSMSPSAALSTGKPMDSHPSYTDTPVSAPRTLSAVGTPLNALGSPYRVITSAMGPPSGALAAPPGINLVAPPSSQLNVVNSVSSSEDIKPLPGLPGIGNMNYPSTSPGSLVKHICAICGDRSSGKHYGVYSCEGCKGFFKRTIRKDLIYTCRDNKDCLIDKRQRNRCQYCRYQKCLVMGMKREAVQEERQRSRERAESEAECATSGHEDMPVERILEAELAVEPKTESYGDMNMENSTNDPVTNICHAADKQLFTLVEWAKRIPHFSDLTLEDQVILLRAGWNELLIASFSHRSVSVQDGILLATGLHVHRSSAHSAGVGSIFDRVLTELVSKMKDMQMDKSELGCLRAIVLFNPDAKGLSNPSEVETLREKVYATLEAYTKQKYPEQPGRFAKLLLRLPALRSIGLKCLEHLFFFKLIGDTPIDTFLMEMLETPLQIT
T1 sequence (P19793 whole entry): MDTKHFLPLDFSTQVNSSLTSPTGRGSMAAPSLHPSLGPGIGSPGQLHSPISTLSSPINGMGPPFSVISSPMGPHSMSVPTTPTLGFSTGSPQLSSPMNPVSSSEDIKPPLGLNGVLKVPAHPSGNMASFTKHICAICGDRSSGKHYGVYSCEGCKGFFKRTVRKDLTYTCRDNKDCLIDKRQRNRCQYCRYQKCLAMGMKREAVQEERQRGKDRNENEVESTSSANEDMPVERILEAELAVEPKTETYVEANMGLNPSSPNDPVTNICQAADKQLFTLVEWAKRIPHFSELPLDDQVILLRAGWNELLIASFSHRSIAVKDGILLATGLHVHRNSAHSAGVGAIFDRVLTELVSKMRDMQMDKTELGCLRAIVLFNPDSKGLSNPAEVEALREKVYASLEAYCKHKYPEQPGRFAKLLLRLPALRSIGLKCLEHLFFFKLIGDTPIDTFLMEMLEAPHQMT

[1] = biological target: T2, Retinoid X receptor (Homo sapiens) (UniProt P28702+P48443+P19793); experiment: Agonist activity at human RXR binding domain and activation domain expressed in human HCT116 cells assessed as rexinoid activity at 25 nM incubated for 24 hrs by luciferase reporter gene based mammalian two-hybrid assay relative to bexarotene; assay type: cell-based
Summary of the method: (§1)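 HCT-116 cells plated overnight (80,000/well, DMEM with 10% FBS), co-transfected for 24 h with human RXR binding-domain (bait) and activation-domain (prey) vectors, pFR-Luc Gal4 reporter and renilla control. Treated 24 h at 25, 100 or 1000 nM final; vehicle ethanol or DMSO 0.1%. Dual-luciferase read-out. Three independent assays in triplicate; bexarotene set to 100%.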

[2] = biological target: T2, Retinoid X receptor (Homo sapiens); experiment: Agonist activity at human RXR binding domain and activation domain expressed in human HCT116 cells assessed as rexinoid activity at 100 nM incubated for 24 hrs by luciferase reporter gene based mammalian two-hybrid assay relative to bexarotene; assay type: cell-based; summary of the method: as §1
[3] = biological target: T2, Retinoid X receptor (Homo sapiens); experiment: Agonist activity at human RXR binding domain and activation domain expressed in human HCT116 cells assessed as rexinoid activity at 1000 nM incubated for 24 hrs by luciferase reporter gene based mammalian two-hybrid assay relative to bexarotene; assay type: cell-based; summary of the method: as §1
[4] = biological target: T2, Retinoid X receptor (Homo sapiens); experiment: Antagonist activity against human RXR binding domain and activation domain expressed in human HCT116 cells assessed as reduction in bexarotene-induced rexinoid activity incubated for 24 hrs by luciferase reporter gene based mammalian two-hybrid assay; assay type: cell-based
[5] = biological target: T3, Retinoic acid receptor RXR-alpha (Homo sapiens) (UniProt P19793); experiment: Agonist activity at human RXRalpha expressed in human HCT116 cells assessed as increase in RXRE-mediated transcription incubated for 24 hrs by RXRE luciferase reporter gene assay; assay type: cell-based
T3 sequence (whole entry): T1 sequence (P19793 whole entry)

[6] = biological target: T4, Retinoic acid receptor RXR-alpha/oxysterols receptor LXR-alpha (Homo sapiens, UniProt P19793+Q13133); experiment: Agonist activity at human RXRalpha/LXRalpha expressed in human HCT116 cells assessed as reduction in SREBP-mediated transcription activity at 100 nM incubated for 24 hrs by luciferase reporter gene assay relative to bexarotene; assay type: cell-based; design: scale not given: the % may be the effect or the level left; conditions: 0.1 µM
T4 sequence (P19793 whole entry): T1 sequence (P19793 whole entry)
T4 sequence (Q13133 whole entry): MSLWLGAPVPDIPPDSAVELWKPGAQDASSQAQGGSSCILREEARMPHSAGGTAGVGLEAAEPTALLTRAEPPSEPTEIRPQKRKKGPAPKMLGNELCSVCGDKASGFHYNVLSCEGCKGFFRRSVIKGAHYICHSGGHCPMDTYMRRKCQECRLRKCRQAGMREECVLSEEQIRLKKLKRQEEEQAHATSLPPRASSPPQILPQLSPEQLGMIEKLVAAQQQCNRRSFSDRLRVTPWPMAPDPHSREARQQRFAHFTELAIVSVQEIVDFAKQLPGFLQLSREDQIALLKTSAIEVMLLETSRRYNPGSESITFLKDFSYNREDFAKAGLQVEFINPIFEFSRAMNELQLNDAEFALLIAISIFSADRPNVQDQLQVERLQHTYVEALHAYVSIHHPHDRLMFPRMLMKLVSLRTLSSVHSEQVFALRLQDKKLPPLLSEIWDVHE
Summary of the method: (§2)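 HCT116 cells co-transfected for 24 h with 100 ng pBP1c(6500)-Luc (about 6500 bp murine SREBP-1c promoter), 10 ng human LXRα and 20 ng renilla. Treated 24 h with compound at 100 nM, alone or with 100 nM TO901317. Luciferase output. Three independent assays in triplicate; bexarotene = 100%.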

[7] = Mutagenicity in Saccharomyces cerevisiae D7 assessed as induction of mutagenesis by measuring forward and reverse mutations up to 0.1 mg/mL; assay type: toxicity
[8] = biological target: T3, Retinoic acid receptor RXR-alpha (Homo sapiens); experiment: Agonist activity at human RXRalpha expressed in human HCT116 cells assessed as increase in RXRE-mediated transcription at 25 nM incubated for 24 hrs by RXRE luciferase reporter gene assay relative to bexarotene; assay type: cell-based
Summary of the method: (§3)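 HCT-116 cells (80,000/well) co-transfected for 24 h with 250 ng RXRE-luciferase reporter (DR1 element from the rat cellular retinol binding protein II gene), 25 ng pSG5-human RXRα and 20 ng renilla. Dosed 24 h at 25, 100 or 1000 nM final; ethanol or DMSO vehicle 0.1%. Dual-luciferase read-out. Three independent assays in triplicate; bexarotene = 100%.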

[9] = biological target: T3, Retinoic acid receptor RXR-alpha (Homo sapiens); experiment: Agonist activity at human RXRalpha expressed in human HCT116 cells assessed as increase in RXRE-mediated transcription at 100 nM incubated for 24 hrs by RXRE luciferase reporter gene assay relative to bexarotene; assay type: cell-based; summary of the method: as §3
[10] = biological target: T3, Retinoic acid receptor RXR-alpha (Homo sapiens); experiment: Agonist activity at human RXRalpha expressed in human HCT116 cells assessed as increase in RXRE-mediated transcription at 1000 nM incubated for 24 hrs by RXRE luciferase reporter gene assay relative to bexarotene; assay type: cell-based; summary of the method: as §3
[11] = biological target: T4, Retinoic acid receptor RXR-alpha/oxysterols receptor LXR-alpha; experiment: Agonist activity at human RXRalpha/LXRalpha expressed in human HCT116 cells assessed as reduction in SREBP-mediated transcription activity at 100 nM incubated for 24 hrs by luciferase reporter gene assay in presence of 100 nM LXR agonist TO901317 relative to bexarotene; assay type: cell-based; design: scale not given: the % may be the effect or the level left; conditions: 0.1 µM; summary of the method: as §2
[12] = Lipid risk index, ratio of agonist activity at human RXRalpha/LXRalpha expressed in human HCT116 cells assessed as reduction in SREBP-mediated transcription activity to agonist activity at human RXRalpha expressed in human HCT116 cells assessed as increase in RXRE-mediated transcription
Summary of the method: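 Lipid risk index: SREBP-promoter luciferase activity (HCT116, LXRα-transfected, 100 nM compound with or without 100 nM TO901317, 24 h) divided by RXRE activity at 100 nM. The SREBP:RXRE ratio for bexarotene is set to 1.0.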

HuT78 = experiment: Growth inhibition of human HUT78 cells at 200 nM incubated for 72 hrs by MTS assay relative to bexarotene; assay type: functional; conditions: HuT78, 72 h, read-out: GI
Summary of the method: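 Hut78 cells in RPMI with 10% FBS at 37°C, 5% CO2. Plated 7,500 cells/well and immediately dosed at 200 nM for 72 h. MTS read at A490; percent inhibition with media control set to 0.0, compared with bexarotene set to 100%. Mean of three independent experiments.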

Structure (SMILES)	EC50 (Retinoid X receptor)	Activity [1]	Activity [2]	Activity [3]	Activity [4]	Activity [5]	Activity [6]	Activity [7]	fold change (FC) [1]	Activity [8]	Activity [9]	Activity [10]	Activity [11]	Ratio [12]	inhibition of growth at 0.2 µM (HuT78)
Cc1cc2c(cc1C(=O)c1ccc(S(=O)(=O)O)cc1)C(C)(C)CCC2(C)C	> 80000 nM	0.6%	inactive	inactive	Dose-dependent effect	inactive	Not Active	Non-Toxic	–	–	–	–	–	–	–
CCN(c1ccc(C(=O)O)cn1)c1cc2c(cc1C)C(C)(C)CCC2(C)C	13.8 nM	–	135 to 146%	35 to 58%	–	–	Active	Non-Toxic	2	27 to 66%	68 to 89%	20 to 43%	13 to 17%	0.49 - 0.51	> 85%
CCN(c1ccc2c(c1)C(C)(C)CCC2(C)C)c1ncc(C(=O)O)cn1	40.9 nM	–	135 to 146%	35 to 58%	–	–	Active	Non-Toxic	2	27 to 66%	68 to 89%	20 to 43%	13 to 17%	0.49 - 0.51	> 85%
CCN(c1ccc(C(=O)O)cc1)c1ccc2c(c1)C(C)(C)CCC2(C)C	143.4 nM	–	Active	–	–	–	54 to 79%	Non-Toxic	–	–	16 to 32%	Active	Active	–	55 to 80%
